Article PMC8822587 (ACS infectious diseases, 2021)
Like-named read-outs stand apart in the source and are kept apart here. Non-standard residues stand in square brackets, D forms with d. Residues, ends and D or L forms follow the SMILES beside them. ξ: configuration not given here. Aoe = N[C@@H](CCCCCC(=O)[C@@H]1CO1)C(=O)O; Aoe(9ξ) = N[C@@H](CCCCCC(=O)C1CO1)C(=O)O; Pip = O=C(O)[C@@H]1CCCCN1

Legend:
[1] = system: HepG2 hepatocarcinoma cells; assay: MTS human cell cytotoxicity assay; format: cell-based; conditions: for EC50: read-out: HepG2 EC50
[2] = molecular target: T1, recombinant PfHDAC1 (Plasmodium falciparum, UniProt Q7K6A1); assay: biochemical
T1 sequence (Q7K6A1 1-449): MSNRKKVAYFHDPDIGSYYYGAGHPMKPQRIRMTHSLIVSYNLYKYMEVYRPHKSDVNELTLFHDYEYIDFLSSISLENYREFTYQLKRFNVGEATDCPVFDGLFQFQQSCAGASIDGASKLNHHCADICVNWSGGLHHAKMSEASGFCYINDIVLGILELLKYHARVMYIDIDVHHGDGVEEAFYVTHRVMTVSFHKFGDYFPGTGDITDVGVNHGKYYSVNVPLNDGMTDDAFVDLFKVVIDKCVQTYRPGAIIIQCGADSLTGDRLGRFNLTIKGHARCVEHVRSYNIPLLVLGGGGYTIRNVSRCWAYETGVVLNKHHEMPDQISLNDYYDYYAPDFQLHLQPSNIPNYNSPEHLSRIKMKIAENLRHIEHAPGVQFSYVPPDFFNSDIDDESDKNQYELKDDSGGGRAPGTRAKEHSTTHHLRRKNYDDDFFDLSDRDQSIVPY

[3] = system: P. falciparum strain Dd2; assay: SYBR Green I fluorescence antiplasmodial assay, Dd2; format: cell-based, Plasmodium falciparum
[4] = system: P. falciparum 3D7; conditions: read-out: P. falciparum 3D7 EC50; literature values; cited from earlier work
[5] = system: synchronous Dd2 parasites; assay: Stage specific inhibition assay; format: cell-based, Plasmodium falciparum; conditions: 5 × EC50, synchronous Dd2
Outline: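 Stage development assessed by Giemsa smears at every condition and time point, plus flow cytometry. Flow samples fixed in 4% paraformaldehyde for 30 min at 37°C, washed 3x in PBS, held at 4°C, then resuspended in 0.25% Triton X-100 and shaken at 500 RPM for 10 min. Parasites gated against an uninfected RBC control; treated-culture histograms overlaid on vehicle-treated culture.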

[6] = system: histone H4 acetylation in Plasmodium culture; assay: Immunofluorescence assay with anti-acetyl histone H4; format: cell-based, Plasmodium falciparum; conditions: synchronous cultures, 5x EC50
[7] = system: acetyl-histone H4 in 3D7 parasite culture; assay: Immunoblot of histone H4 hyperacetylation; format: cell-based, Plasmodium falciparum; conditions: 3D7 trophozoites, 5× EC50, 4 h, versus DMSO
[8] = system: asynchronous P. falciparum Dd2 parasites; assay: Rate of killing assay with compound wash-off; format: cell-based, Plasmodium falciparum; conditions: 10 × EC50, exposure 24 or 48 h, then wash-off
[9] = 48 h treatment, MTS, mean of triplicate ± SE/SEM
[10] = read-out: PfHDAC1 IC50, recombinant enzyme, 2 h at 37°C, mean of duplicate ± SEM

**Q.** With CC(C)C[C@@H]1NC(=O)[C@@H](Cc2ccccc2)NC(=O)[C@H](CCCCCC(=O)C2CO2)NC(=O)[C@@H]2CCCCN2C1=O (some centres unmarked) [Compound 11, WF-3161] (cyclo(L[Pip][Aoe(9ξ)][dF])) as the compound, how does the EC50 [1, 9] read?
**A.** 22 ± 0.9 µM

**Q.** What about the IC50 [2, 10] of the same compound?
**A.** 0.002 ± 0.002 µM

**Q.** Which results are given for NA 1309 [Compound 7]?
**A.** EC50 [1, 9]: > 25 µM; IC50 [2, 10]: 6.3 ± 0.8 µM

**Q.** Which “Selectivity Index (SI)” value ([1]; HepG2 EC50 / average of Dd2 EC50 and 3D7 EC50) does the source give for CC1(C)NC(=O)[C@H](CCCCCC(=O)[C@H]2CO2)NC(=O)[C@H]2CCCN2C(=O)[C@H](Cc2ccccc2)NC1=O [Compound 1, chlamydocin] here?
**A.** 17

**Q.** And the EC50 ([1]; Homo sapiens, HepG2, 48 h)?
**A.** 0.53 ± 0.007 µM

**Q.** What about the EC50 ([3]; Plasmodium falciparum, DD2, 72 h, read-out: Dd2 EC50) of the same compound?
**A.** 0.031 ± 0.007 µM

**Q.** Which EC50 [4] does the source give for C[C@@H]1NC(=O)[C@H]2CCCN2C(=O)[C@H](CCCCCC(=O)[C@@H]2CO2)NC(=O)[C@@H](C)NC1=O [HC toxin] here?
**A.** 0.029 ± 0.002 µM

**Q.** With O=C(CCCCCCC(=O)Nc1ccccc1)NO [SAHA, suberanilohydroxamic acid] as the compound, how does the “effect of treatment at 6 HPI” value [5] read?
**A.** resemble late trophozoite

**Q.** What about the “effect of treatment at 42 HPI” value [5] of the same compound?
**A.** partially inhibited at schizogony

**Q.** And the “histone H4 acetylation (immunofluorescence)” value [6]?
**A.** noticeable increase in histone H4 acetylation

**Q.** And the “histone H4 acetylation (Western blot)” value [7]?
**A.** hyperacetylation

**Q.** And the IC50 [2]?
**A.** 0.092 ± 0.02 µM

**Q.** For C[C@@H]1NC(=O)[C@H](CCCCCC(=O)[C@@H]2CO2)NC(=O)[C@H]2CCCN2C(=O)[C@H](Cc2ccccc2)NC1=O [Compound 2, 1-alaninechlamydocin] (cyclo(AF[dP][Aoe])), which EC50 [1, 9] is on record?
**A.** 0.038 ± 0.006 µM

**Q.** What about the “histone H4 acetylation (Western blot)” value [7] of the same compound?
**A.** hyperacetylation

**Q.** Which EC50 [1, 9] does the source give for Deoxy-WF 20782B [Compound 5] here?
**A.** 0.88 ± 0.05 µM

**Q.** What about the “fold increase in EC50 compared with epoxide or alcohol R1 analogs” value ([3]; ethyl analog versus analogs with epoxide or alcohol at R1) of the same compound?
**A.** 2–6 fold

**Q.** For FR235222 [Compound 3], which EC50 [1, 9] is on record?
**A.** 0.26 ± 0.06 µM

**Q.** And the killing profile [8]?
**A.** plasmodistatic

**Q.** With WF 27082F [Compound 4] as the compound, how does the EC50 [1, 9] read?
**A.** 0.15 ± 0.04 µM
